For assay [1], the target named is Somatostatin receptor type 3 (Homo sapiens, UniProt P32745). In words: The compound was tested for binding affinity against human Somatostatin receptor type 3. In a few lines:
(§1)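 CHO-K1 cells stably transfected (calcium phosphate) with cloned human sst3 or sst4. Membranes made in ice-cold 50 mM Tris-HCl, resuspended in 10 mM Tris-HCl, then incubated 30 min at 37 °C with 0.05 nM [125I]Tyr11-SRIF in HEPES pH 7.4 with BSA, MgCl2 and protease inhibitors. Filtered on GF/C; nonspecific binding with 1.0 µM SRIF. Mean ± SEM, or one experiment.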

Assay [2] addresses Somatostatin receptor type 2 (Homo sapiens, UniProt P30874). Kind of assay: The compound was tested for binding affinity against human Somatostatin receptor type 2. In a few lines:
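Membranes from CHO-K1 cells transfected with the cloned human sst2. Incubated 30 min at 37 °C with 0.05 nM [125I]MK-678 in HEPES pH 7.4 with BSA, MgCl2, Trasylol, bacitracin and PMSF. Filtration on PEI-soaked GF/C filters. Nonspecific binding defined with 1.0 μM SRIF. Mean ± SEM; single values are from one experiment.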

In assay [3] the target is Somatostatin receptor type 5 (Homo sapiens, UniProt P35346). In words: The compound was tested for binding affinity against human Somatostatin receptor type 5. In a few lines: (§2)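 Membranes from CHO-K1 cells transfected with the cloned human receptor. Terminated by filtration on PEI-soaked GF/C filters. Nonspecific binding defined with 1.0 μM SRIF. Mean ± SEM; single values are from one experiment.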
Chain of Somatostatin receptor type 5 (P35346 whole entry): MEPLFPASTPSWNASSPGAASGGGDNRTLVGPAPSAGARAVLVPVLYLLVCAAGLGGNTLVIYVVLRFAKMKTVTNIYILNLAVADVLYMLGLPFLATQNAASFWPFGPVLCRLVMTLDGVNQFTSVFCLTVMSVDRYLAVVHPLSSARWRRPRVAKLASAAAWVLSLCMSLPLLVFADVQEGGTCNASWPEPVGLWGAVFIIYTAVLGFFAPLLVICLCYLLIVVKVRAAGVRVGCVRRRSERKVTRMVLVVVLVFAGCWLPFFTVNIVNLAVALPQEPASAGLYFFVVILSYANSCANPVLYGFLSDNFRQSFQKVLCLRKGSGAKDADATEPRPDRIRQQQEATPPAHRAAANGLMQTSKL

For assay [4], the target named is Somatostatin receptor type 4 (Homo sapiens, UniProt P31391). Kind of assay: The compound was tested for binding affinity against human Somatostatin receptor type 4. In a few lines:
as §1

The target in assay [5] is Somatostatin receptor type 1 (Homo sapiens, UniProt P30872). In words: The compound was tested for binding affinity against human Somatostatin receptor type 1. In a few lines:
as §2

Chain of Somatostatin receptor type 4 (P31391 whole entry): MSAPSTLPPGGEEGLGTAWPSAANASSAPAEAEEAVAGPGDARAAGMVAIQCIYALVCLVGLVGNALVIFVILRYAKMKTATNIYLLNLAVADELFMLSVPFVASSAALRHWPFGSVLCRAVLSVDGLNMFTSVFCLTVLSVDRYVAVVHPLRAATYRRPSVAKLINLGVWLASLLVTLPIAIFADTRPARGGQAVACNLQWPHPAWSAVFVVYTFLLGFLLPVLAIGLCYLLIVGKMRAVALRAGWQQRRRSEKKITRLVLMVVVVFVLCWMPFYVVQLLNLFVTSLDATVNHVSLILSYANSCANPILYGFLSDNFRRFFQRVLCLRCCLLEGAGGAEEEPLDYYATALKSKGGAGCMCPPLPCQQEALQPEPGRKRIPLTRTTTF
Chain of Somatostatin receptor type 3 (P32745 whole entry): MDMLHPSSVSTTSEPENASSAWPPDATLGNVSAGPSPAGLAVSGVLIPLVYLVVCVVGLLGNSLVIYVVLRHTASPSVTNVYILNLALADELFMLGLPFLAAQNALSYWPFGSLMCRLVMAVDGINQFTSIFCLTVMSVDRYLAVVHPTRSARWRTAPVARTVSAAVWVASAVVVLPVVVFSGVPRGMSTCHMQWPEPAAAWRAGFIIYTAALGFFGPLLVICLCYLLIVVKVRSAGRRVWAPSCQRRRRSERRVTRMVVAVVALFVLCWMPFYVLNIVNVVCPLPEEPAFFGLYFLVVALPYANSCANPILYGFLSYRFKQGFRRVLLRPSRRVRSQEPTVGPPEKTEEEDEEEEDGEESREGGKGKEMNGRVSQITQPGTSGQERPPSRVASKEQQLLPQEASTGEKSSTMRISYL
Chain of Somatostatin receptor type 2 (P30874 whole entry): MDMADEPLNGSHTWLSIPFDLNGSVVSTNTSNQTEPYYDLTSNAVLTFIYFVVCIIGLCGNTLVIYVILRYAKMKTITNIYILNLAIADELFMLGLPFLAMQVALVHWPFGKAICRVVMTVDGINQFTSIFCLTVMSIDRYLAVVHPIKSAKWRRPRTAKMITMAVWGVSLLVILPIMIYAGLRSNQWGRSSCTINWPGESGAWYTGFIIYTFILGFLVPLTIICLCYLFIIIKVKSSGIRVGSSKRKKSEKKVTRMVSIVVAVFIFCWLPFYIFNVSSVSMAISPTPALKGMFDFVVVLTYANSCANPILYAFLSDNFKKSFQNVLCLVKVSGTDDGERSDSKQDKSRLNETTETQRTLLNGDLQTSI
Chain of Somatostatin receptor type 1 (P30872 whole entry): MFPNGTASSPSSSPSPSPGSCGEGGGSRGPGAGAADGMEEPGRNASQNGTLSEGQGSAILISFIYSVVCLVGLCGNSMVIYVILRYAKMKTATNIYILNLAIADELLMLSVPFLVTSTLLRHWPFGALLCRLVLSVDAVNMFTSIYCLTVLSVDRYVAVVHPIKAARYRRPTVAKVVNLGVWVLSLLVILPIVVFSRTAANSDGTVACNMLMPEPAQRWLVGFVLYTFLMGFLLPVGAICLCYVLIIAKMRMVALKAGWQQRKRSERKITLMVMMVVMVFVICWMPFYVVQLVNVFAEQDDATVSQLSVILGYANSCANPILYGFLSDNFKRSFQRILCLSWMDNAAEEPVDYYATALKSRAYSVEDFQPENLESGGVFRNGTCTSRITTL

`CC(C)(C)[C@@H]1NC(=O)[C@H](CCCCN)NC(=O)[C@@H](Cc2c[nH]c3ccccc23)NC(=O)[C@H](Cc2cccnc2)NC(=O)[C@H](NC(=O)[C@H](N)Cc2ccc(Cl)cc2)CSSC[C@@H](C(=O)N[C@H](Cc2ccc(Cl)cc2)C(N)=O)NC1=O`: the Ki was 1190 nM in assay [1]; 56 nM in assay [2]; 153 nM in assay [3]; 2880 nM in assay [4]; above 1000 nM in assay [5].
For the compound `CC(C)(C)[C@@H]1NC(=O)[C@H](CCCCN)NC(=O)[C@@H](Cc2c[nH]c3ccccc23)NC(=O)[C@H](Cc2cccnc2)NC(=O)[C@H](NC(=O)[C@@H](N)Cc2ccc(Cl)cc2)CSSC[C@@H](C(=O)N[C@@H](Cc2ccc(Cl)cc2)C(N)=O)NC1=O`, the Ki in assay [1] was 58 nM; in assay [2], 19 nM; in assay [4], 1640 nM; in assay [5], above 1000 nM.
As for `CC(C)[C@@H]1NC(=O)[C@H](CCCCN)NC(=O)[C@@H](Cc2c[nH]c3ccccc23)NC(=O)[C@H](Cc2cccnc2)NC(=O)[C@H](NC(=O)[C@@H](N)Cc2ccc(I)cc2)CSSC[C@@H](C(=O)N[C@@H](Cc2ccc(I)cc2)C(N)=O)NC1=O`, the Ki is 18 nM in assay [1]; 32 nM in assay [2]; 48 nM in assay [3]; 436 nM in assay [4]; 575 nM in assay [5].
For `CC[C@H](C)[C@@H]1NC(=O)[C@H](CCCCN)NC(=O)[C@@H](Cc2c[nH]c3ccccc23)NC(=O)[C@H](Cc2ccc(O)cc2)NC(=O)[C@H](NC(=O)[C@@H](N)Cc2ccc(-c3ccccc3)cc2)CSSC[C@@H](C(=O)N[C@@H](Cc2ccc(-c3ccccc3)cc2)C(N)=O)NC1=O`, the Ki was 1350 nM in assay [1]; 2230 nM in assay [2]; 689 nM in assay [3]; above 1000 nM in assay [4]; above 1000 nM in assay [5].
With `CC(C)[C@@H]1NC(=O)[C@H](CCCCN)NC(=O)[C@@H](Cc2c[nH]c3ccccc23)NC(=O)[C@H](Cc2cccnc2)NC(=O)[C@H](NC(=O)[C@@H](N)Cc2ccc(C#N)cc2)CSSC[C@@H](C(=O)N[C@@H](Cc2ccc(C#N)cc2)C(N)=O)NC1=O`, the inhibitory constant (Ki) in assay [1] was 103 nM; in assay [2], 99 nM; in assay [3], 304 nM; in assay [4], above 1000 nM; in assay [5] it was above 1000 nM.
As to `CC(C)[C@@H]1NC(=O)[C@H](CCCCN)NC(=O)[C@@H](Cc2c[nH]c3ccccc23)NC(=O)[C@H](Cc2cccnc2)NC(=O)[C@H](NC(=O)[C@@H](N)Cc2cccc(F)c2)CSSC[C@@H](C(=O)N[C@@H](Cc2cccc(F)c2)C(N)=O)NC1=O`, the inhibitory constant (Ki) was 495 nM in assay [1]; 117 nM in assay [2]; 748 nM in assay [3]; above 1000 nM in assay [4]; 82 nM in assay [5].
For `CC(C)[C@@H]1NC(=O)[C@H](CCCCN)NC(=O)[C@@H](Cc2c[nH]c3ccccc23)NC(=O)[C@H](Cc2cccnc2)NC(=O)[C@H](NC(=O)[C@@H](N)Cc2ccc(F)cc2)CSSC[C@@H](C(=O)N[C@@H](Cc2ccc(F)cc2)C(N)=O)NC1=O`, the Ki in assay [1] is 120 nM; in assay [2], 20 nM; in assay [3], 369 nM; in assay [4] it was above 1000 nM; in assay [5], 435 nM.
On the same counts, the results for `NCCCC[C@@H]1NC(=O)[C@@H](Cc2c[nH]c3ccccc23)NC(=O)[C@H](Cc2cccnc2)NC(=O)[C@H](NC(=O)[C@@H](N)Cc2ccc3ccccc3c2)CSSC[C@@H](C(=O)N[C@@H](Cc2ccc3ccccc3c2)C(N)=O)NC(=O)CNC1=O` are 192 nM, 163 nM, 382 nM, 1570 nM and 413 nM.
The corresponding values for `CC(C)C[C@@H]1NC(=O)[C@H](CCCCN)NC(=O)[C@@H](Cc2c[nH]c3ccccc23)NC(=O)[C@H](Cc2cccnc2)NC(=O)[C@H](NC(=O)[C@@H](N)Cc2ccc3ccccc3c2)CSSC[C@@H](C(=O)N[C@@H](Cc2ccc3ccccc3c2)C(N)=O)NC1=O` are 243 nM, 543 nM, 968 nM, 728 nM and 415 nM.
On the same counts, the results for `CC(C)[C@@H]1NC(=O)[C@H](CCCCN)NC(=O)[C@@H](Cc2c[nH]c3ccccc23)NC(=O)[C@H](Cc2cccnc2)NC(=O)[C@H](NC(=O)[C@H](N)Cc2ccc(F)cc2)CSSC[C@@H](C(=O)N[C@H](Cc2ccc(F)cc2)C(N)=O)NC1=O` are 838 nM, 106 nM, 694 nM, above 1000 nM and above 1000 nM.
Regarding `CC(C)[C@@H]1NC(=O)[C@H](CCCCN)NC(=O)[C@@H](Cc2c[nH]c3ccccc23)NC(=O)[C@H](Cc2cccnc2)NC(=O)[C@H](NC(=O)[C@@H](N)Cc2c(F)c(F)c(F)c(F)c2F)CSSC[C@@H](C(=O)N[C@@H](Cc2c(F)c(F)c(F)c(F)c2F)C(N)=O)NC1=O`, the inhibitory constant (Ki) in assay [1] was 111 nM; in assay [2], 633 nM; in assay [3], 960 nM; in assay [4], 176 nM; in assay [5] it was 525 nM.
The corresponding values for `CC(C)[C@@H]1NC(=O)[C@H](CCCCN)NC(=O)[C@@H](Cc2c[nH]c3ccccc23)NC(=O)[C@H](Cc2cccnc2)NC(=O)[C@H](NC(=O)[C@@H](N)Cc2ccc3ccccc3c2)CSSC[C@@H](C(=O)N[C@@H](Cc2ccc3ccccc3c2)C(N)=O)NC1=O` are 171 nM, 81 nM, 524 nM, above 1000 nM and 348 nM.
For `CC(C)[C@@H]1NC(=O)[C@H](CCCCN)NC(=O)[C@@H](Cc2c[nH]c3ccccc23)NC(=O)[C@H](Cc2ccccn2)NC(=O)[C@H](NC(=O)[C@@H](N)Cc2c(F)c(F)c(F)c(F)c2F)CSSC[C@@H](C(=O)N[C@@H](Cc2c(F)c(F)c(F)c(F)c2F)C(N)=O)NC1=O`, the Ki in assay [1] was 170 nM; in assay [2] it was above 1000 nM; in assay [3] it was 918 nM; in assay [5], 568 nM.
As for `CC(C)[C@@H]1NC(=O)[C@H](CCCCN)NC(=O)[C@@H](Cc2c[nH]c3ccccc23)NC(=O)[C@H](Cc2cccnc2)NC(=O)[C@H](NC(=O)[C@@H](N)Cc2ccc(Br)cc2)CSSC[C@@H](C(=O)N[C@@H](Cc2ccc(Br)cc2)C(N)=O)NC1=O`, the Ki turned out to be 57 nM in assay [1]; 16 nM in assay [2]; 66 nM in assay [3]; 3310 nM in assay [4]; 374 nM in assay [5].
The corresponding values for `CC(C)[C@@H]1NC(=O)[C@H](CCCCN)NC(=O)[C@@H](Cc2c[nH]c3ccccc23)NC(=O)[C@H](Cc2cccnc2)NC(=O)[C@H](NC(=O)[C@@H](N)Cc2ccccc2F)CSSC[C@@H](C(=O)N[C@@H](Cc2ccccc2F)C(N)=O)NC1=O` are 385 nM, 241 nM, 1580 nM, above 1000 nM and 186 nM.
Regarding `CC(C)[C@@H]1NC(=O)[C@H](CCCCN)NC(=O)[C@@H](Cc2c[nH]c3ccccc23)NC(=O)[C@@H](Cc2ccccn2)NC(=O)[C@H](NC(=O)[C@@H](N)Cc2c(F)c(F)c(F)c(F)c2F)CSSC[C@@H](C(=O)N[C@@H](Cc2c(F)c(F)c(F)c(F)c2F)C(N)=O)NC1=O`, the inhibition constant Ki in assay [1] was determined as 93 nM; in assay [2], 692 nM; in assay [3], 1380 nM; in assay [5] it was 34 nM.
On to `C[C@@H](O)[C@@H]1NC(=O)[C@H](CCCCN)NC(=O)[C@@H](Cc2c[nH]c3ccccc23)NC(=O)[C@H](Cc2ccccc2)NC(=O)[C@H](NC(=O)[C@@H](N)Cc2ccc(Cl)cc2)CSSC[C@@H](C(=O)N[C@@H](Cc2ccc3ccccc3c2)C(N)=O)NC1=O`, for which the Ki is 290 nM in assay [1], 51 nM in assay [2], above 1000 nM in assay [4] and 443 nM in assay [5].
Take `CC(C)[C@@H]1NC(=O)[C@H](CCCCN)NC(=O)[C@@H](Cc2c[nH]c3ccccc23)NC(=O)[C@H](Cc2cccnc2)NC(=O)[C@H](NC(=O)[C@@H](N)Cc2ccc(Cl)cc2)CSSC[C@@H](C(=O)N[C@@H](Cc2ccc(Cl)cc2)C(N)=O)NC1=O`: the inhibition constant (Ki) in assay [1] was 51 nM; in assay [2], 32 nM; in assay [3], 139 nM; in assay [4], 301 nM; in assay [5] it was above 1000 nM.
For the compound `C[C@@H](O)[C@@H]1NC(=O)[C@H](CCCCN)NC(=O)[C@@H](Cc2c[nH]c3ccccc23)NC(=O)[C@H](Cc2ccccn2)NC(=O)C(NC(=O)[C@@H](N)Cc2ccc(Cl)cc2)CSSCC(C(=O)N[C@@H](Cc2ccc3ccccc3c2)C(N)=O)NC1=O` (stereo in doubt), the Ki in assay [1] amounted to 108 nM; in assay [2], 233 nM; in assay [3], 204 nM; in assay [5] it was 1690 nM.
For `C[C@@H](O)[C@@H]1NC(=O)[C@H](CCCCN)NC(=O)[C@@H](Cc2c[nH]c3ccccc23)NC(=O)[C@@H](Cc2cccnc2)NC(=O)C(NC(=O)[C@@H](N)Cc2ccc(Cl)cc2)CSSCC(C(=O)N[C@@H](Cc2ccc3ccccc3c2)C(N)=O)NC1=O` (stereo in doubt), in assay [4], the Ki is above 1000 nM.
`CC(C)(C)C[C@@H]1NC(=O)[C@H](CCCCN)NC(=O)[C@@H](Cc2c[nH]c3ccccc23)NC(=O)[C@H](Cc2cccnc2)NC(=O)C(NC(=O)[C@@H](N)Cc2ccc(Cl)cc2)CSSCC(C(=O)N[C@@H](Cc2ccc3ccccc3c2)C(N)=O)NC1=O` (stereo in doubt): the Ki in assay [1] turned out to be 175 nM; in assay [2] it was 166 nM; in assay [3], 110 nM; in assay [5], 238 nM.

In general, Ki refers to a dissociation constant, usually derived from enzyme kinetics or from competition with a known ligand. Higher therefore signals lower affinity.

The values above are taken from ChEMBL document CHEMBL1132220 (J Med Chem, 1999).
